Screening data deposited in PubChem by several laboratories.
Sampled rows, rich in hits. Any-hit rate of the full collection: about 2.6%.
Rin1 Abl inh – blocks binding of human Rin1 to Abl. P00519+Q13671. TR-FRET Rin1/Abl binding, biochemical. inhibition, % at 7.35 µM. actives 0.4% (n = 360,000); in the data active means inhibition above about 5%, passing the limit was not always enough
SKN-1 block – blocks SKN-1 activity in C. elegans; inhibition, % at 21.8 µM; AID 624304; C. elegans VP596 Pgst-4::GFP/RFP ratio, acrylamide-induced, 24 h; actives 0.49% (n = 360,000);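 active means interference check ratio from 0.5 to 1.5 plus GFP to RFP signal ratio inhibition reaching or exceeding a fixed threshold, cut at about 30% in these data, passing the limit was not always enough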
Rce1 inh – blocks yeast Ras-converting enzyme; actives 0.27% (n = 290,000); yeast membranes, quenched prenylated peptide cleavage fluorescence; Q03530; AID 2563; calls only;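 active means fall in fluorescence gain of 50% or more versus controls, with final raw signal at or below 3038400; inconclusive means same 50% fall but final raw signal above 3038400; inactive means fall in fluorescence gain under 50%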;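 further: plate controls were neutral control wells for no effect and wells lacking membranes for full effect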
Target sequence (Q03530 whole entry, looked up): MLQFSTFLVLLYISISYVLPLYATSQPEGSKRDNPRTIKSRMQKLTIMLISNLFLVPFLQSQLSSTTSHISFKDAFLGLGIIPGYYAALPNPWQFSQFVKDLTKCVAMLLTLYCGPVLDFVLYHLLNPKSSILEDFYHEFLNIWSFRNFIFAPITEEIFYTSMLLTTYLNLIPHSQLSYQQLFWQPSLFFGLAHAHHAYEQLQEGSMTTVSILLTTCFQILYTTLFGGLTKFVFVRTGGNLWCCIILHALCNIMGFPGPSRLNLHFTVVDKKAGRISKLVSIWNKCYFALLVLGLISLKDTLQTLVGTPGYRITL
Myeloid diff MLP – promotes myeloid progenitor differentiation | AID 624256 | calls only at 10 µM | ER-HoxA9 myeloid progenitors, lysozyme-GFP differentiation, flow cytometry | actives 1% (n = 360,000);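 active means normalized GFP-positive differentiation at or above the plate's own cutoff, the solvent-only control mean plus 3 SD; inconclusive means no clear call, values can overlap the other calls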;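 further: cells exposed to compound for four days before flow analysis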
T cell modulator – modulates CD8 T cell binding to vesicles; 2C CD8+ T cell-vesicle binding, flow cytometry; hits give low values; response (vesicle binding), % at 7 µM; actives 0.068% (n = 330,000);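 active means response, share of CD8 T cells binding vesicles, and their 90th percentile fluorescence all below set limits, cut at about 80% in these data, passing the limit was not always enough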;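 further: values below 100% mean blocked vesicle binding to the CD8+ T cells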
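System: murine 2C transgenic CD8+ T lymphocytes; also added: QL9-loaded Drosophila micro-vesicles; times: binding 1.5 h at 37 °C; measured by: flow cytometry, PE anti-B7-1 (FL2) versus Alexa647 anti-CD8 (FL8), PFA-fixed; control set: Peptide-free naked vesicles (low) and QL9 vesicles with 0.7% DMSO vehicle (high)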
GRK2 inh – human GRK2 inhibition via aptamer displacement; bead flow cytometry, FAM-aptamer displacement from GRK2; inhibition of aptamer binding, % at 10 µM; actives 0.59% (n = 330,000); P25098;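 active means inhibition of aptamer binding above 40%, roughly 3 SD of noise, on plates passing a quality check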;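 further: median bead fluorescence of bound FAM aptamer so fluorescent compounds give negative values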
* marks the source's active call; other numbers are inactive results; i = inactive; ? = inconclusive; . = not tested or not shown; + = active, no number.

SMILES | Rin1 Abl inh | SKN-1 block | Rce1 inh | Myeloid diff MLP | T cell modulator | GRK2 inh
Cn1c(=O)c2c(-c3ccccc3)n(-c3ccc(N)cc3)cc2n(C)c1=O | 6 | 49* | . | i | . | .
COc1ccccc1NS(=O)(=O)c1cc([N+](=O)[O-])ccc1N/N=C/c1sc(N2CCOCC2)nc1-c1ccccc1 | 5 | 19 | i | + | 428 | 0
Cc1ccc(N=C(N)N=C(N)N)cc1 | 4 | 14 | i | + | 368 | 0
COc1ccc(S(=O)(=O)N2CCCCCC2)cc1C(=O)NCCOc1ccc(C)cc1 | 1 | 5 | i | . | 275 | 0
CCC1=NNc2cccc3c(OC)ccc1c23 | . | . | i | . | 335 | 81*
CC[n+]1ccccc1/C=C/c1ccc(N(C)C)cc1 | -23 | 41* | i | ? | . | .
Cc1ncc(CSc2nc3ccccc3[nH]2)c(N)n1 | -1 | 1 | i | i | 295 | 2
O=C(NCCCn1ccnc1)/C(=C\c1cccs1)NC(=O)c1ccco1 | 0 | -5 | i | i | 334 | 41*
C=CCn1c(N2CCN(c3ccc(OC)cc3)CC2)nc2c1c(=O)n(C)c(=O)n2C | 3 | -12 | i | i | 164 | 2
CCOc1ccc(N(CC(=O)Nc2ccc(F)c(F)c2)S(=O)(=O)c2c(C)noc2C)cc1 | 2 | -1 | i | i | 276 | 0
Cc1ccc2c(=O)cc(C(=O)NCc3ccccc3)oc2c1C | -2 | 0 | i | i | 187 | 1
CC(NC(=O)c1cccs1)C(S)c1ccccc1 (centres undefined) | -3 | 19 | i | i | 314 | 1
CN(C)CCCN1c2ccc([N+](=O)[O-])cc2CCc2cc([N+](=O)[O-])ccc21 | -3 | 35 | i | i | 148 | 0
O=C1C(=Cc2ccc(Br)o2)C(=O)c2ccccc21 | 8.7* | -2 | . | i | 287 | 7
COc1ccc(C(CNC(=O)c2c(C)nn(Cc3ccc(C)cc3)c2Cl)N2CCOCC2)cc1 (centres undefined) | 5 | -1 | . | i | 213 | 3
CC(C)(C)NC(=O)CCN(/N=C/c1ccccc1F)C1=NS(=O)(=O)c2ccccc21 | 0 | 12 | i | i | 761 | 0
CCCC(=O)NC(c1cccs1)c1cc([N+](=O)[O-])c2cccnc2c1O (centres undefined) | 3 | 5 | i | i | 458 | 5
Brc1ccc(C2Nc3cccc4cccc(c34)N2)cc1 | 2 | 9 | . | + | . | .
Cc1ccccc1-c1nnc(SCC(=O)Nc2ccc3c(c2)OCCO3)n1N | -2 | 3 | . | + | 400 | 0
CCOc1ncccc1C(=O)OC(C)C(=O)Nc1ccc(N2CCOCC2)cc1 (centres undefined) | 0 | -6 | . | i | 492 | 35
Cc1ccc(NC(=O)c2cccs2)cc1NC(=O)c1ccco1 | -2 | 44* | i | i | 480 | 4
O=C(N/N=C/c1cccc(OC(=O)c2ccccc2Cl)c1)c1cccnc1 | -2 | 6 | i | i | 0.0* | 1
Cc1ccc(-c2cc(-c3ccc(C)o3)nc(N)c2C#N)cc1 | -1 | -12 | i | + | 296 | 1
COC(=O)c1ccc(NC(=O)CN2CCN(CC#N)CC2)cc1 | 4 | 4 | i | i | 107 | 0
COc1ccc(CCN(C)C(=O)c2cc(-c3ccc(C)cc3)nc3ccccc23)cc1OC | 2 | -9 | i | ? | 272 | 0
SMILES | Rin1 Abl inh | SKN-1 block | Rce1 inh | Myeloid diff MLP | T cell modulator | GRK2 inh
Cc1cccc(C)c1OCC(=O)N/N=C/c1ccncc1 | 3 | 5 | i | i | 439 | 42*
Cc1ccc(C(=O)NN2C(=O)CSC2=S)cc1 | -3 | -11 | i | i | 348 | 0
COc1cccc(C(=O)NCCS(=O)(=O)NC(C)CCc2ccccc2)c1 (centres undefined) | 1 | -11 | i | i | 229 | 1
O=C(NNC1=C(C(=O)C(F)(F)F)CCC1)c1ccccc1O | -1 | -12 | i | i | 222 | 1
CN(C)CCNc1ncnc2c1ncn2[C@H]1CN(Cc2ccc(F)cc2)C[C@@H](CO)O1 | -2 | 8 | . | i | . | .
CN1C(=O)NC(c2ccccc2[N+](=O)[O-])C2=C1CCCC2=O (centres undefined) | -7 | 71 | i | + | 210 | 2
Brc1ccc(-c2nc(-c3cccnc3)no2)o1 | 0 | 52* | i | i | 327 | 1
CCCOc1ccc(-c2nnc(-c3ccco3)o2)cc1 | -2 | 79* | i | i | 189 | 3
O=C(O)C1Nc2c(C(F)(F)F)ccc(Cl)c2C2C=CCC12 (centres undefined) | 1 | 3 | i | i | 374 | 0
COc1ccc(-n2c(C)cc(/C=C3/SC(=S)N(C)C3=O)c2C)cc1 | 0 | 0 | i | + | 320 | 5
CCOC(=O)C1=C(C)OC(N)=C(C#N)C1c1cc2c(cc1[N+](=O)[O-])OCO2 (centres undefined) | 2 | 12 | + | i | 282 | 18
CCOCc1cc(C)[nH]c(=O)c1C#N | 0 | -4 | + | i | 214 | 2
Cc1ccc(NC(=O)CN2C(=O)N/C(=C/c3ccc(N4CCOCC4)cc3)C2=O)cc1 | -2 | -4 | i | i | 135 | 1
O=C1Nc2ccccc2C12OCCS2 (centres undefined) | . | . | i | . | 0.0* | 0
CCCCSCCCNC(=O)Nc1ccc(C)c(C)c1 | 4 | -4 | i | i | 363 | 4
Cc1cc(NS(=O)(=O)c2cn(C)nc2C)no1 | 1 | 9 | i | + | 192 | 0
O=C(O)c1ccc2cccc(Cl)c2c1O | -5 | -8 | + | i | 281 | 0
O=C1CC(=O)N(C2CCCCC2)C(=O)N1c1ccccc1S(=O)(=O)Oc1ccccc1 | 4 | 13 | . | + | . | .
Oc1cccc(CN2CCOCC2)c1O | 13* | 14 | . | i | . | .
O=C(O)C(O)C(O)c1nc2ccccc2[nH]1 (centres undefined) | 7 | 1 | i | i | 193 | 1
O=C1c2ccccc2C(=O)N1C/C=C/c1ccccc1 | -4 | 1 | i | i | 440 | 0
CCc1nc(Nc2ccncc2)c2oc3ccccc3c2n1 | 1 | 9 | + | i | 505 | 2
O=C(NCCc1ccccc1)c1nnc(CS(=O)(=O)c2ccccc2)o1 | -1 | 2 | i | i | 256 | 0
CCCOc1ccc(OCCSc2ncccn2)cc1 | 0 | 38* | i | i | 386 | 3
CC(Oc1ccccc1)C(=O)N=C1SC2CS(=O)(=O)CC2N1CCc1ccccc1 (centres undefined) | -2 | 5 | i | i | 279 | 2
